Measurements published in ChEMBL document CHEMBL3352644, “Selenadiazole derivatives as potent thioredoxin reductase inhibitors that enhance the radiosensitivity of cancer cells” (Eur J Med Chem, 2014).
In brackets after ≈: the same amount, converted by molar mass. Activity calls are given as the source filed them. No cut-off for these calls is given here.

Key:
A-375 [1] = test: Cytotoxicity against human A375 cells pre-treated with 20 uM p38 inhibitor […] for 1 hr followed by 8 ug/mL compound exposure for 18 hrs by MTT assay; format: functional, cell-based
Procedure, shortened: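 A375 cells pretreated 1 h with 20 µM SP600125 (JNK) or SB203580 (p38), then exposed to compound at 8 µg/ml for 18 h. Viability by MTT (formazan in DMSO, 570 nm), expressed as % of control.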

A-375 [2] = test: Induction of cell shrinkage in human A375 cells pre-treated with 20 uM p38 inhibitor […] for 1 hr followed by 8 ug/mL compound exposure for 18 hrs by microscopy; format: functional, cell-based
Procedure, shortened: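 A375 cells pretreated 1 h with […] JNK inhibitor SP600125 or p38 inhibitor SB203580, then given […] compound for 18 h. Morphology imaged.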

A-375 [3] = test: Induction of ROS generation in human A375 cells at 4 ug/mL […] by DCF and DHE dye based fluorescence assay; format: functional, cell-based
A-375 [4] = test: Induction of ROS generation in human A375 cells at 2 ug/mL incubated for 6 hrs followed by irradiation with 8 Gy X-ray at 37 degC for 12 hrs by DCF and DHE dye based fluorescence assay; format: functional, cell-based
Procedure, shortened: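 A375 cells (4 × 10⁴/well) cultured 24 h, then treated 6 h at 8 or 16 µg/ml or at 2 or 4 µg/ml, and given 0 or 8 Gy X-ray. Loaded with H₂DCF or DHE for 30 min at 37 °C in the dark. Fluorescence read at 485/535 nm (DCF) or 480/610 nm (DHE); % of control.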

[5] = target: Thioredoxin reductase (Homo sapiens) (UniProt Q16881+Q9NNW7+Q86VQ6); test: Inhibition of TrxR antioxidant enzyme activity in human A375 cells at 2 ug/mL after 18 hrs by insulin reduction assay; format: cell-based; conditions: A-375
A-375 [6] = test: Reduction in Trx expression in human A375 cells at 2 ug/mL after 18 hrs by Western blotting method; format: functional, cell-based
Homo sapiens = species on record: Homo sapiens; test: Binding affinity to PMB-AGUVGAGLIK TrxR model peptide (unknown origin) at peptide to compound molar ratio of 1:1 at 37 degC for 18 hrs by MALDI-TOF-MS/MS assay
Procedure, shortened: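 Pre-reduced TrxR model peptide PMB-Ala-Gly-Sec-Val-Gly-Ala-Gly-Leu-Ile-Lys incubated with compound at 1:1 molar ratio, 37 °C, 18 h; adducts examined by MALDI-TOF MS, looking for compound-derived mass shifts and fragment peaks.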

A-375 [7] = test: Cytotoxicity against human A375 cells incubated for 6 hrs followed by irradiation with 8 Gy X-ray at 37 degC for 12 hrs by MTT assay; format: functional, cell-based; conditions: A-375, light or radiation study
Procedure, shortened: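 A375 cells (DMEM, 10% FBS, 37 °C, 5% CO2) seeded at 4 × 10⁴ cells/well and grown to 70–80% confluence. Treated with 0, 1, 2, 4, 8, 16 or 32 µg/ml for 6 h, then given 0 or 8 Gy X-ray (linear accelerator, 1.5 Gy/min), then 12 h more at 37 °C. MTT 4 h, formazan dissolved in DMSO, read at 570 nm; % of control; three repeats.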

A-375 [8] = test: Induction of cell cycle arrest in human A375 cells assessed as accumulation at G1/G0 phase at 4 ug/mL incubated for 18 hrs by propidium iodide staining based flow cytometry (reference value: 48.9%); format: functional
Procedure, shortened: (§1)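 A375 cells treated at 10 or 4 µg/ml for 6 h, given 0 or 8 Gy X-ray, then 12 h more. Trypsinized, washed in PBS, fixed overnight in ice-cold 75% ethanol at −20 °C. Stained with propidium iodide, 30 min at 37 °C in the dark; DNA content and sub-G1 population read by flow cytometry.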

A-375 [9] = test: Induction of apoptosis in human A375 cells assessed as accumulation at subG1 phase at 4 ug/mL incubated for 18 hrs by propidium iodide staining based flow cytometry (reference value: 1.8%); format: functional; procedure, shortened: as §1
A-375 [10] = test: Induction of cell cycle arrest in human A375 cells assessed as accumulation at S phase at 4 ug/mL incubated for 18 hrs by propidium iodide staining based flow cytometry (reference value: 37.2%); format: functional; procedure, shortened: as §1
A-375 [11] = test: Induction of cell cycle arrest in human A375 cells assessed as accumulation at S phase at 4 ug/mL incubated for 6 hrs followed by irradiation with 8 Gy X-ray at 37 degC for 12 hrs by propidium iodide staining based flow cytometry (reference value: 7.9%); format: functional; procedure, shortened: as §1
A-375 [12] = test: Induction of apoptosis in human A375 cells assessed as caspase 3 activation at 2 ug/mL incubated for 18 hrs by fluorometric assay; format: functional, cell-based
Procedure, shortened: (§2)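 Cells seeded at 1 × 10⁶ per 10 cm dish and treated with 2 µg/ml alone or with 8 Gy X-ray for 18 h total. RIPA lysates clarified by spinning at 12,000 rpm for 5 min; 80 µg protein given Ac-DEVD-AMC (caspase-3), Ac-IETD-AMC (caspase-8) or Ac-LEHD-AMC (caspase-9). Incubated 2 h at 37 °C in the dark; fluorescence at 380/440 nm.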

A-375 [13] = test: Induction of apoptosis in human A375 cells assessed as caspase 8 activation at 2 ug/mL incubated for 6 hrs followed by irradiation with 8 Gy X-ray at 37 degC for 12 hrs by fluorometric assay; format: functional, cell-based; procedure, shortened: as §2
A-375 [14] = test: Induction of apoptosis in human A375 cells assessed as caspase 9 activation at 2 ug/mL incubated for 6 hrs followed by irradiation with 8 Gy X-ray at 37 degC for 12 hrs by fluorometric assay; format: functional, cell-based; procedure, shortened: as §2
A-375 [15] = test: Induction of apoptosis in human A375 cells assessed as caspase 3 activation at 2 ug/mL incubated for 18 hrs by Western blotting method; format: functional, cell-based
Procedure, shortened: (§3)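 A375 cells treated with 2 µg/ml alone or with 8 Gy X-ray (6 h pretreatment, then 12 h; 18 h total). RIPA lysates (50 µg protein) run on SDS-PAGE and immunoblotted for caspases and PARP cleavage. Reprobed for β-actin as loading control.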

A-375 [16] = test: Induction of apoptosis in human A375 cells assessed as caspase 3 activation at 2 ug/mL incubated for 6 hrs followed by irradiation with 8 Gy X-ray at 37 degC for 12 hrs by Western blotting method; format: functional, cell-based; procedure, shortened: as §3
A-375 [17] = test: Induction of apoptosis in human A375 cells assessed as caspase 8 activation at 2 ug/mL incubated for 6 hrs followed by irradiation with 8 Gy X-ray at 37 degC for 12 hrs by Western blotting method; format: functional, cell-based; procedure, shortened: as §3
A-375 [18] = test: Reduction in Bid expression in human A375 cells at 4 ug/mL incubated for 6 hrs followed by irradiation with 8 Gy X-ray at 37 degC for 12 hrs by Western blotting method; format: functional, cell-based
Procedure, shortened: (§4)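 A375 cells given […] for 6 h, then 0 or 8 Gy X-ray at 1.5 Gy/min and 12 h further culture. Lysis in ice-cold RIPA, pH 7.4, with protease and phosphatase inhibitors; protein by BCA. […] protein per lane on SDS-PAGE, transferred to nitrocellulose. Blocked in 5% milk/TBST. Primary 1:1000, 10 h, 4 °C; HRP secondary 1:2000, 1.5 h.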

[19] = target: MAP kinase p38 (Homo sapiens) (UniProt O15264+Q15759+Q16539+P53778); test: Induction of p38 phosphorylation in human A375 cells at 4 ug/mL incubated for 6 hrs followed by irradiation with 8 Gy X-ray at 37 degC for 12 hrs by Western blotting method; format: cell-based; conditions: A-375; procedure, shortened: as §4

`COc1cc(-c2nc3cc(-c4ccc5n[se]nc5c4)ccc3[nH]2)cc(OC)c1OC` was tested, and the Activity (A-375 [1]) was “inactive”, the Activity (A-375 [2]) was “inactive” and the Activity (A-375 [3]) was “Active”. For the same compound, the Activity (A-375 [4]) was “Active”, the inhibition [5] was “Active” and the Activity (A-375 [6]) was “Active”. For the same compound, the Activity (Homo sapiens) was “Active”, the IC50 (A-375 [7]) was 2.2 µg/mL (≈ 4.73 µM) and the Activity (A-375 [8]) was 21.6%. The Activity (A-375 [9]) was 36.2%, the Activity (A-375 [10]) was 34% and the Activity (A-375 [11]) was 30.6%. The Activity (A-375 [12]) was “Active”, the Activity (A-375 [13]) was “Active” and the Activity (A-375 [14]) was “Active”. The Activity (A-375 [15]) was “Active”, the Activity (A-375 [16]) was “Active” and the Activity (A-375 [17]) was “Active”. For the same compound, the Activity (A-375 [18]) was “Active” and the Activity [19] was “Active”.
